Reference: ChEMBL document CHEMBL1127530 (J Med Chem, 1994)

How the values were obtained:
[1] = molecular target: Epidermal growth factor receptor (Homo sapiens) (UniProt P00533); conditions: A-431, 150 uM
WiDr = assay: Cytotoxic effect on WiDr human colon cells; assay type: functional, cell-based
ANN-1 = assay: Cytotoxic effect on v-abl transformed murine ANN-1 cells; assay type: functional, cell-based; conditions: Mus musculus
Summary of the method: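 Abelson virus-transformed ANN-1 murine fibroblasts expressing the gag-abl tyrosine kinase, 2 × 10^4 cells in DMEM with 10% fetal calf serum; compounds in DMF or DMSO, final solvent ≤0.5% v/v. Value is the mean of two determinations.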

HFF [2] = assay: (§1) Inhibition of EGF-induced mitogenesis in human foreskin fibroblasts; assay type: functional, cell-based
HFF [3] = assay: Inhibition of PDGF-induced mitogenesis in human foreskin fibroblasts; assay type: functional, cell-based
MCF7 = assay: Cytotoxic effect on MCF-7 human breast carcinoma cells; assay type: functional, cell-based
HFF [4] = assay: as §1; assay type: functional, cell-based; remark: listed apart in the source
NIH3T3 = assay: Cytotoxic effect on 3T3 cells; assay type: functional, cell-based; conditions: Mus musculus
Summary of the method: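 3T3 parental fibroblasts, 2 × 10^4 cells in DMEM with 10% fetal calf serum; compounds dissolved or suspended in DMF or DMSO, final solvent ≤0.5% v/v. Value is the mean of two determinations.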

Chain of Epidermal growth factor receptor (Homo sapiens) (P00533 whole entry): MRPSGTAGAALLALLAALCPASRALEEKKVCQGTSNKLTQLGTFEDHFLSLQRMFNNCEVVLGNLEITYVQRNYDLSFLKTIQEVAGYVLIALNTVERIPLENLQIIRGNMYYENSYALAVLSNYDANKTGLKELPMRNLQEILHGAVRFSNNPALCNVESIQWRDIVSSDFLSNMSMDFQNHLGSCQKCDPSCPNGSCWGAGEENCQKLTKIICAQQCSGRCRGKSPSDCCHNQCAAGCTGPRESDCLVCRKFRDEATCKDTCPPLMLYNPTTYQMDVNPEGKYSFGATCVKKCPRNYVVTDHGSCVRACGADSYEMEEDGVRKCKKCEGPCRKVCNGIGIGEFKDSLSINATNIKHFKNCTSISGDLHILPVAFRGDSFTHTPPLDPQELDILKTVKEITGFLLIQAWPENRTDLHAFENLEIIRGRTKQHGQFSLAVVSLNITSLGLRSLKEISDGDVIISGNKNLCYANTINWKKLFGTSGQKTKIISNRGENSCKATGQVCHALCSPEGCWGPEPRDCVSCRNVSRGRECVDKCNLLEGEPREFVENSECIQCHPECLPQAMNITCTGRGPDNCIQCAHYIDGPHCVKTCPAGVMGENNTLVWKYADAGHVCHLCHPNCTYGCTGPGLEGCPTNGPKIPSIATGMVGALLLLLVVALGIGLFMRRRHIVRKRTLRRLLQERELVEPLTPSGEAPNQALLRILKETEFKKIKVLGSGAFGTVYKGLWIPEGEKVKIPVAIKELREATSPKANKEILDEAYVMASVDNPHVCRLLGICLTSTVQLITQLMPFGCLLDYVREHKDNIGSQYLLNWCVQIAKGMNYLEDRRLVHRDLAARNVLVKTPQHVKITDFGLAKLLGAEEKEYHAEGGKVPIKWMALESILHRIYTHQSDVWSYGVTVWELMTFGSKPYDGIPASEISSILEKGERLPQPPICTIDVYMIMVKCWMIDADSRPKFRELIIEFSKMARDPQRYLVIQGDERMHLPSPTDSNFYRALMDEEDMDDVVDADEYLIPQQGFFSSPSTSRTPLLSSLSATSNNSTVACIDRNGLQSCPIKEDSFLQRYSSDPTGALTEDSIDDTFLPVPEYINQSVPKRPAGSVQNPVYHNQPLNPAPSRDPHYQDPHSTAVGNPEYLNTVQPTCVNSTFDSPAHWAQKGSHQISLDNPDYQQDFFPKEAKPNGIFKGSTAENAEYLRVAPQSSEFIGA

SMILES	inhibition [1]	IC50 (WiDr)	IC50 (ANN-1)	IC50 (HFF [2])	IC50 (HFF [3])	IC50 (MCF7)	IC50 (HFF [4])	IC50 (NIH3T3)
Oc1ccc(-c2nc3ccc(O)cc3s2)cc1	42%	67.2 µM	13.5 µM	13 µM	14 µM	25 µM	6.5 µM	11 µM
Oc1ccc(-c2nc3cc(O)c(O)cc3s2)cc1		24.7 µM	9 µM			8.4 µM		13.5 µM
Oc1cc(O)c2nc(-c3ccc(O)c(O)c3)sc2c1		47.7 µM	58.5 µM	7 µM	68 µM	41.3 µM	9 µM	47 µM
Oc1cccc(-c2nc3ccc(O)cc3s2)c1		18.3 µM	17 µM			2.7 µM		30.5 µM
Oc1ccc(-c2nc3cc(O)ccc3s2)cc1		62.2 µM	25.5 µM			41.4 µM		25 µM
Oc1ccc2nc(-c3ccccc3)sc2c1		45.2 µM	71 µM			27.3 µM		79.5 µM
Oc1ccc(-c2nc3ccccc3s2)cc1		68.7 µM	77 µM			27 µM		71.5 µM
O=c1c(O)c(-c2ccc(O)c(O)c2)oc2cc(O)cc(O)c12 [QUERCETIN]		40.2 µM	32.5 µM		100 µM	24 µM		39.5 µM
Oc1ccc(-c2nc3c(O)cc(O)cc3s2)cc1		31.2 µM	21.5 µM	7 µM	20 µM	33.3 µM	16 µM	20 µM
CC/C(=C(/CC)c1ccc(O)cc1)c1ccc(O)cc1 [DIETHYLSTILBESTROL]			3 µM			5 µM		2.5 µM
Oc1ccc2nc(-c3ccc(O)c(O)c3)sc2c1		23 µM	5.5 µM			17.6 µM		6 µM
O=c1c(-c2ccc(O)cc2)coc2cc(O)cc(O)c12 [GENISTEIN]		27.7 µM	8 µM			15.1 µM		24 µM
Oc1ccc(-c2nc3cc(O)c(O)cc3s2)cc1O	38%	34.2 µM	32 µM			5.1 µM		56.5 µM
